Experimental data as given in ChEMBL document CHEMBL4414680, “Identification of new potent A1 adenosine receptor antagonists using a multistage virtual screening approach” (Eur J Med Chem, 2020).

Key:
Adenosine receptor A1 [1] = target: T1, Adenosine receptor A1 (Homo sapiens, UniProt P30542); experiment: Displacement of [3H]DPCPX from human A1AR expressed in CHO cells incubated for 50 mins by radioligand binding assay; format: cell-based
T1 sequence (P30542 whole entry): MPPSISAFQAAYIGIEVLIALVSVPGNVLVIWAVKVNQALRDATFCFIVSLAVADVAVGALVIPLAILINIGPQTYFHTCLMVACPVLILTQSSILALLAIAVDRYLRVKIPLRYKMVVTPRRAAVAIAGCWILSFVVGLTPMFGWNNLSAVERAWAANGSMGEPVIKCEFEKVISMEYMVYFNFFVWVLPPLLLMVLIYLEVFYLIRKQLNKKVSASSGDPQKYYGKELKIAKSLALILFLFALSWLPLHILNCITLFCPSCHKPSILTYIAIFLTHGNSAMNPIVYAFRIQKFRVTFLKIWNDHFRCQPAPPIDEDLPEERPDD

Homo sapiens = organism: Homo sapiens; experiment: Selectivity index, ratio of Ki for human A1AR expressed in CHO cells to Ki for human A2AR expressed in CHO cells by radioligand binding assay; format: cell-based
Adenosine receptor A2a = Adenosine receptor A2a (Homo sapiens, UniProt P29274); experiment: Displacement of [3H]ZM241385 from human A2AR expressed in CHO cells after 90 mins by radioligand binding assay; format: cell-based
Adenosine receptor A2a, sequence (P29274 whole entry): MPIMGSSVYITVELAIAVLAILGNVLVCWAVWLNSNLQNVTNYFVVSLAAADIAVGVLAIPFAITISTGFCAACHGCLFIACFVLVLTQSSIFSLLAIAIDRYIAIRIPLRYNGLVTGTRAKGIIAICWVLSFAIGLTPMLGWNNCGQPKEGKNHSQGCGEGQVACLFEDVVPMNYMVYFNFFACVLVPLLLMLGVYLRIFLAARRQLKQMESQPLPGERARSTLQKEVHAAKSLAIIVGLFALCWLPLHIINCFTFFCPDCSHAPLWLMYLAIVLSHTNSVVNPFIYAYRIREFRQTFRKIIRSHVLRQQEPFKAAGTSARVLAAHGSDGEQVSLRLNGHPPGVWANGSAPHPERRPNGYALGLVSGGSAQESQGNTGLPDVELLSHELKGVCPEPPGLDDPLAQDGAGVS

Adenosine receptor A1 [2] = target: T1, Adenosine receptor A1; experiment: Antagonist activity at human A1AR expressed in CHO-K1 cells assessed as reduction in NECA-induced inhibition of forskolin-stimulated cAMP accumulation incubated for 30 mins by fluorescence based assay; format: functional, cell-based
How it was run: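 CHO-K1 cells stably expressing human A1AR, grown in F12K + 10% FBS + 800 µg/ml hygromycin B at 37 ℃/5% CO2, resuspended in HBSS with 0.1% BSA, 20 mM HEPES, 100 nM IBMX; 8000 cells/well. Ten 3-fold compound dilutions; forskolin (8 µM) plus NECA (40 nM) added, 30 min at 37 ℃. HTRF cAMP detection (Eu3+ cryptate anti-cAMP, d2-cAMP), 1 h room temperature, read at 665/615 nm.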

Ki (Adenosine receptor A1 [1]) | Ki (Adenosine receptor A2a) | IC50 (Adenosine receptor A1 [2]) | SMILES | Ratio Ki (Homo sapiens)
0.589 µM | 36.3 µM | 2.82 µM | O=C(Cn1cc(-c2ccccc2)c2ncn(C3CC3)c(=O)c21)NCc1ccc(F)cc1 | 0.016
10.7 µM | – | – | CCC(C(=O)n1nc(-c2ccccc2)nc1N)c1ccccc1 (stereo unspecified) | –
3.24 µM | – | – | Cc1cc(=O)n2c(n1)NC(Nc1cccc(C)c1C)=NC2c1ccc(F)cc1 (stereo unspecified) | –
0.209 µM | 38 µM | 1.86 µM | COc1ccc(-c2cc(-c3cccc(Br)c3)c(C#N)c(N)n2)cc1 | 0.006
0.513 µM | > 100 µM | 3.09 µM | Cc1ccc(C(=O)Nc2c(C(=O)NC3CCCC3)[nH]c3ccc(C)cc23)cc1 | < 0.01
13.5 µM | – | – | CC(C)CN1C(=O)/C(=C/c2c(NCCc3ccccc3)nc3ccccn3c2=O)SC1=S | –
3.02 µM | – | – | COc1ccc(/C=C/c2ccnc3nc(N4CCCCC4)[nH]c(=O)c23)cc1 | –
20 µM | – | – | Oc1ccccc1Nc1nc(-c2ccccc2)c2cc(Cl)ccc2n1 | –
0.776 µM | > 100 µM | 1.48 µM | O=c1[nH]c(N2CCCC2)nc2nccc(-c3ccc(Cl)cc3)c12 | < 0.01
6.92 µM | – | – | Cc1cc(C)nc(Nc2nc(-c3ccccc3)c3ccc(Cl)cc3n2)n1 | –
18.6 µM | – | – | Cc1ccc(C2=CC(c3ccccc3Cl)n3nc(CCCO)nc3N2)cc1 (stereo unspecified) | –
32.4 µM | – | – | CC(C)C(=O)Nc1nc2n(n1)C(c1ccccc1Cl)C=C(c1ccccc1)N2 (stereo unspecified) | –
1.12 µM | – | – | COc1ccccc1CNC(=O)c1cc(Nc2ccccc2C)nc2ccccc12 | –
0.0741 µM | > 100 µM | 0.417 µM | N#Cc1c(N)nc2c(c1-c1ccc3c(c1)OCO3)CCCC2 | < 0.001
25.7 µM | – | – | CCCN(CCC)c1c(-c2ccccc2)c2cc(Cl)ccc2[nH]c1=O | –
7.24 µM | – | – | O=C1CC(C(=O)Nc2ccccc2)c2c(nc(SCc3ccccc3F)[nH]c2=O)N1 (stereo unspecified) | –
19.5 µM | – | – | CCOC(=O)N1CCN(c2cc(NC3CCCCC3)c3c4c(onc24)-c2ccccc2C3=O)CC1 | –
0.708 µM | > 100 µM | 1.26 µM | C=CCn1c(SCc2ccccn2)nc2c([nH]c3ccccc32)c1=O | < 0.01
